Reference: ChEMBL document CHEMBL4414545, “Beta-Glucuronidase Catalyzes Deconjugation and Activation of Curcumin-Glucuronide in Bone” (J Nat Prod, 2019)

Key:
[1] = Drug concentration in C57BL/6J mouse assessed as level of aglycone curcumin in serum at 500 mg/kg administered via oral gavage measured after 30 mins by LC-MS analysis; type: ADME, organism-based; settings: in vivo, 0.5 h, read-out: Ct
How it was run: (§1)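 Oral gavage of curcumin, 500 mg/kg in DMSO, to C57BL/6J or C3H/HeJ mice, n=3–4/group. Serum and marrow were taken 30 min post-dose. Marrow pellets from leg centrifugation were resuspended in 50 mM sodium acetate pH 5 and kept 2 h on ice; supernatants were used. Aglycone curcumin and curcumin-glucuronide were quantified by LC/MS, with marrow values adjusted to pellet volume.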

[2] = Drug concentration in C57BL/6J mouse assessed as level of aglycone curcumin in bone marrow at 500 mg/kg administered via oral gavage measured after 30 mins by LC-MS analysis; type: ADME, organism-based; settings: in vivo, 0.5 h, read-out: Ct; how it was run: as §1
[3] = Drug metabolism in C57BL/6J mouse assessed as level of curcumin-glucuronide in serum at 500 mg/kg administered via oral gavage measured after 30 mins by LC-MS analysis; type: ADME, organism-based; settings: in vivo, 0.5 h, read-out: Ct; how it was run: as §1
[4] = Drug concentration in mps/mps mutant mouse assessed as level of aglycone curcumin in serum at 100 mg/kg, ip measured after 20 mins by LC-MS analysis; type: ADME, organism-based; settings: in vivo, read-out: Ct
How it was run: (§2)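 Curcumin at 100 mg/kg in DMSO was given ip to 15-week C57BL/6J, C3H/HeJ or mps/mps (GUSB-null) mice, n=3–4/group. Serum and marrow were harvested 20 min later. Marrow was resuspended in 50 mM sodium acetate pH 5 for 2 h on ice. Aglycone and glucuronidated curcumin were measured by LC/MS, with marrow values corrected to the original pellet volume.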

[5] = Ratio of drug concentration in C57BL/6J mouse bone marrow to drug concentration in C57BL/6J mouse serum; type: ADME
[6] = Half-life in C57BL/6J mouse bone marrow at 500 mg/kg administered via oral gavage measured after 30 mins by LC-MS analysis; type: ADME, organism-based; settings: in vivo, 0.5 h
How it was run: (§3)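 Female 4-week C57BL/6J mice given a single oral gavage of curcumin, 500 mg/kg in DMSO. Serum and bone marrow were collected under isoflurane at the indicated times up to 48 h, n=4/group. Total curcumin (aglycone plus glucuronide) was measured by LC/MS with d6-curcumin standards. PK parameters came from noncompartmental analysis after extravascular dosing.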

[7] = Drug metabolism in C3H/HeJ mouse exhibiting decrease in GUSB activity assessed as level of curcumin-glucuronide in bone marrow at 500 mg/kg administered via oral gavage measured after 30 mins by LC-MS analysis; type: ADME, organism-based; settings: read-out: Ct, in vivo, 0.5 h; how it was run: as §1
[8] = AUC (0 to infinity) in C57BL/6J mouse bone marrow at 500 mg/kg administered via oral gavage measured after 30 mins by LC-MS analysis; type: ADME, organism-based; design: dose 500 mg/kg, route oral, time infinity; how it was run: as §3
[9] = Drug metabolism in C3H/HeJ mouse exhibiting decrease in GUSB activity assessed as level of curcumin-glucuronide in serum at 100 mg/kg, ip measured after 20 mins by LC-MS analysis; type: ADME, organism-based; settings: in vivo, read-out: Ct; how it was run: as §2
[10] = Cmax in C57BL/6J mouse serum at 500 mg/kg administered via oral gavage measured after 30 mins by LC-MS analysis; type: ADME, organism-based; design: dose 500 mg/kg, route oral; how it was run: as §3
[11] = Drug concentration in mps/mps mutant mouse assessed as level of aglycone curcumin in bone marrow at 100 mg/kg, ip measured after 20 mins by LC-MS analysis; type: ADME, organism-based; settings: in vivo, read-out: Ct; how it was run: as §2
[12] = Drug concentration in C3H/HeJ mouse exhibiting decrease in GUSB activity assessed as level of aglycone curcumin in serum at 100 mg/kg, ip measured after 20 mins by LC-MS analysis; type: ADME, organism-based; settings: in vivo, read-out: Ct; how it was run: as §2
[13] = Drug concentration in C3H/HeJ mouse exhibiting decrease in GUSB activity assessed as level of aglycone curcumin in bone marrow at 500 mg/kg administered via oral gavage measured after 30 mins by LC-MS analysis; type: ADME, organism-based; settings: in vivo, 0.5 h, read-out: Ct; how it was run: as §1
[14] = Drug metabolism in C3H/HeJ mouse exhibiting decrease in GUSB activity assessed as level of curcumin-glucuronide in serum at 500 mg/kg administered via oral gavage measured after 30 mins by LC-MS analysis; type: ADME, organism-based; settings: in vivo, 0.5 h, read-out: Ct; how it was run: as §1
[15] = Drug metabolism in C57BL/6J mouse assessed as level of curcumin-glucuronide in bone marrow at 100 mg/kg, ip measured after 20 mins by LC-MS analysis; type: ADME, organism-based; settings: in vivo, read-out: Ct; how it was run: as §2
[16] = Cmax in C57BL/6J mouse bone marrow at 500 mg/kg administered via oral gavage measured after 30 mins by LC-MS analysis; type: ADME, organism-based; design: dose 500 mg/kg, route oral; how it was run: as §3
[17] = Ratio of AUC (0 to 48 hrs) in C57BL/6J mouse serum to AUC (0 to 48 hrs) in C57BL/6J mouse bone marrow at 500 mg/kg administered via oral gavage; type: ADME, organism-based; settings: in vivo
[18] = AUC (0 to infinity) in C57BL/6J mouse serum at 500 mg/kg administered via oral gavage measured after 30 mins by LC-MS analysis; type: ADME, organism-based; design: dose 500 mg/kg, route oral, time infinity; how it was run: as §3
[19] = Drug metabolism in C57BL/6J mouse assessed as level of curcumin-glucuronide in serum at 100 mg/kg, ip measured after 20 mins by LC-MS analysis; type: ADME, organism-based; settings: in vivo, read-out: Ct; how it was run: as §2
[20] = Ratio of AUC (0 to infinity) in C57BL/6J mouse serum to AUC (0 to infinity) in C57BL/6J mouse bone marrow at 500 mg/kg administered via oral gavage; type: ADME, organism-based; settings: in vivo
[21] = Prodrug conversion in C57BL/6J mouse serum assessed as effect on aglycone curcumin level at 500 mg/kg administered via oral gavage incubated for 30 mins followed by resuspension in sodium acetate buffer at pH 5 measured after 2 hrs in presence of saccharolactone by LC-MS analysis; type: ADME, organism-based; settings: in vivo, pH 5, 500 mg/kg
[22] = AUC (0 to 48 hrs) in C57BL/6J mouse bone marrow at 500 mg/kg administered via oral gavage measured after 30 mins by LC-MS analysis; type: ADME, organism-based; design: time < 48 hr, dose 500 mg/kg, route oral; how it was run: as §3
[23] = Drug concentration in C3H/HeJ mouse exhibiting decrease in GUSB activity assessed as level of aglycone curcumin in bone marrow at 100 mg/kg, ip measured after 20 mins by LC-MS analysis; type: ADME, organism-based; settings: in vivo, read-out: Ct; how it was run: as §2
[24] = AUC (0 to 48 hrs) in C57BL/6J mouse serum at 500 mg/kg administered via oral gavage measured after 30 mins by LC-MS analysis; type: ADME, organism-based; design: time < 48 hr, dose 500 mg/kg, route oral; how it was run: as §3
[25] = Tmax in C57BL/6J mouse bone marrow at 500 mg/kg administered via oral gavage measured after 30 mins by LC-MS analysis; type: ADME, organism-based; how it was run: as §3
[26] = Drug concentration in C57BL/6J mouse assessed as level of aglycone curcumin in bone marrow at 100 mg/kg, ip measured after 20 mins by LC-MS analysis; type: ADME, organism-based; settings: in vivo, read-out: Ct; how it was run: as §2
[27] = Drug concentration in C57BL/6J mouse assessed as level of aglycone curcumin in serum at 100 mg/kg, ip measured after 20 mins by LC-MS analysis; type: ADME, organism-based; settings: in vivo, read-out: Ct; how it was run: as §2
[28] = Half-life in C57BL/6J mouse serum at 500 mg/kg administered via oral gavage measured after 30 mins by LC-MS analysis; type: ADME, organism-based; settings: in vivo, 0.5 h; how it was run: as §3
[29] = Prodrug conversion in C57BL/6J mouse bone marrow assessed as beta-glucuronidase mediated effect on aglycone curcumin level at 500 mg/kg administered via oral gavage incubated for 30 mins followed by resuspension in sodium acetate buffer at pH 5 measured after 2 hrs in presence of saccharolactone by LC-MS analysis; type: ADME, organism-based; settings: in vivo, pH 5, 500 mg/kg
How it was run: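 C57BL/6J mice were gavaged with curcumin at 500 mg/kg, and marrow was harvested 30 min later. Marrow was resuspended in 50 mM sodium acetate pH 5 with or without 10 mM saccharolactone, or mice received saccharolactone 1 g/kg ip in saline 1 h before curcumin. Suspensions were kept 2 h on ice, and aglycone curcumin (% of total) was measured by LC/MS, n=3–4/group.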

[30] = Drug metabolism in mps/mps mutant mouse assessed as level of curcumin-glucuronide in serum at 100 mg/kg, ip measured after 20 mins by LC-MS analysis; type: ADME, organism-based; settings: in vivo, read-out: Ct; how it was run: as §2
RAW264.7 [31] = assay: Inhibition of RANKL-induced osteoclastogenesis in murine RAW264.7 cells assessed as formation of TRAP positive multinucleated osteoclasts pretreated for 4 hrs followed by RANKL addition measured after 72 hrs; type: functional, cell-based; settings: Mus musculus
How it was run: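 RAW 264.7 cells, used within 10 passages, were seeded at 5×10^3/well in DMEM with 10% FBS and allowed to adhere overnight at 37°C. Cells were pretreated 4 h with aglycone curcumin or curcumin-glucuronide, then given RANKL (50 ng/mL final) for 72 h. TRAP-positive multinucleated osteoclasts were counted, n=4/group.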

[32] = Drug concentration in C3H/HeJ mouse exhibiting decrease in GUSB activity assessed as level of curcumin-glucuronide in bone marrow at 100 mg/kg, ip measured after 20 mins by LC-MS analysis; type: ADME, organism-based; settings: in vivo, read-out: Ct; how it was run: as §2
[33] = Tmax in C57BL/6J mouse serum at 500 mg/kg administered via oral gavage measured after 30 mins by LC-MS analysis; type: ADME, organism-based; how it was run: as §3
[34] = Drug metabolism in C57BL/6J mouse assessed as level of curcumin-glucuronide in bone marrow at 500 mg/kg administered via oral gavage measured after 30 mins by LC-MS analysis; type: ADME, organism-based; settings: in vivo, 0.5 h, read-out: Ct; how it was run: as §1
RAW264.7 [35] = assay: Cytotoxicity against murine RAW264.7 cells assessed as effect on cell viability at 3 uM; type: cell-based; settings: mouse, raw264.7, 3 µM

concentration [1]: 170 nM
concentration [2]: 1140 nM
concentration [3]: 82700 nM
concentration [4]: 22800 nM
Kp [5]: 3
t1/2 [6]: 468 min
concentration [7]: 1190 nM
AUC(0-inf) [8]: 48.3 µM·h
concentration [9]: 92100 nM
Cmax [10]: 106000 nM
concentration [11]: 400 nM
concentration [12]: 2800 nM
concentration [13]: 470 nM
concentration [14]: 80000 nM
concentration [15]: 1300 nM
Cmax [16]: 5900 nM
Ratio [17]: 10
AUC(0-inf) [18]: 488 µM·h
concentration [19]: 92700 nM
Ratio [20]: 10
Drug metabolism [21]: Metabolite_Detected
AUC(0-t) at 48 h [22]: 48 µM·h
concentration [23]: 500 nM
AUC(0-t) at 48 h [24]: 487 µM·h
Tmax [25]: 30 min
concentration [26]: 1900 nM
concentration [27]: 7200 nM
t1/2 [28]: 264 min
Drug metabolism [29]: Metabolite_Detected
concentration [30]: 151000 nM
concentration [32]: 2700 nM
Tmax [33]: 30 min
concentration [34]: 360 nM
Compound: COc1cc(/C=C/C(=O)CC(=O)/C=C/c2ccc(O)c(OC)c2)ccc1O [CURCUMIN]
IC50 (RAW264.7 [31]): 3000 nM
Activity (RAW264.7 [35]): Non-Toxic
